Data set [1] relates to RAW264.7. Put plainly: Antiinflammatory activity in mouse RAW264.7 cells assessed as inhibition of LPS-induced NO production at 1 uM incubated for 10 mins prior to LPS-challenge measured after 18 hrs by Griess method relative to control. It counts as functional. A digest of the protocol:
(§1)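 RAW264.7 cells (DMEM, 10% FBS, 37 °C, 5% CO2) seeded at 2.5 × 10^5 cells/well. After 6 h, nonadherent cells were washed off. Adherent cells were exposed to test compound for 10 min, then to LPS (E. coli 055:B5, final 10 µg/mL) for 18 h. Supernatant nitrite was measured by Griess reaction. Inhibition % = (A−B)/(A−C)×100, with C as the no-LPS control. IC50 was read graphically; N = 4, mean ± SEM. CAPE was the reference.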
(Griess reagent forms a coloured azo dye with nitrite.)

In data set [2] the test system is RAW264.7. In words: Antiinflammatory activity in mouse RAW264.7 cells assessed as inhibition of LPS-induced NO production at 10 uM incubated for 10 mins prior to LPS-challenge measured after 18 hrs by Griess method relative to control. Type of data set: functional. The essentials:
as §1

The test system of data set [3] is RAW264.7. Put plainly: Antiinflammatory activity in mouse RAW264.7 cells assessed as inhibition of LPS-induced NO production at 30 uM incubated for 10 mins prior to LPS-challenge measured after 18 hrs by Griess method relative to control. Type of data set: functional. A digest of the protocol: as §1
Data set [4] is described as follows: Cytotoxicity against mouse RAW264.7 cells assessed as cell viability at 3 uM after 18 hrs by MTT assay. It counts as cell-based. The following applies: read-out: Activity. The essentials: (§2)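 MTT viability assay. RAW264.7 cells seeded at 1.0 × 10^5 cells/well; after 6 h, nonadherent cells were washed off. Adherent cells were cultured with test compound for 18 h. MTT (5 mg/mL in PBS) was added for 2 h at 37 °C. Formazan was dissolved in isopropanol with 0.04 M HCl and OD read at 570 nm (reference 655 nm).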
(Formazan colour is commonly taken as a measure of viable cells.)

Data set [5] is described as follows: Cytotoxicity against mouse RAW264.7 cells assessed as cell viability at 10 uM after 18 hrs by MTT assay. Type of data set: cell-based. The settings on record: read-out: Activity. A digest of the protocol:
as §2

The nature of data set [6]: Cytotoxicity against mouse RAW264.7 cells assessed as cell viability at 30 uM after 18 hrs by MTT assay. Type of data set: cell-based. The following applies: read-out: Activity. A digest of the protocol: as §2
The test system of data set [7] is RAW264.7. In words: Antiinflammatory activity in mouse RAW264.7 cells assessed as inhibition of LPS-induced NO production incubated for 10 mins prior to LPS-challenge measured after 18 hrs by Griess method. It counts as functional, cell-based. A digest of the protocol:
as §1

Data set [8] concerns RAW264.7. In words: Antiinflammatory activity in mouse RAW264.7 cells assessed as inhibition of LPS-induced iNOS expression at 1 to 30 uM incubated for 10 mins prior to LPS-challenge measured after 12 hrs by Western blot analysis. It counts as functional, cell-based. A digest of the protocol: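 RAW264.7 cells (5.0 × 10^6/well, 6-well) adhered for 6 h. Compound was added for 10 min, then LPS (final 10 µg/mL) for 12 h. Lysates were sonicated and normalized by BCA. 50 µg protein/lane was run on 10% SDS–PAGE and transferred to PVDF. Blots were probed for iNOS and β-actin (primary 1:1000, HRP secondary 1:5000) and detected by ECL.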
(A western blot detects proteins with antibodies after separation by electrophoresis.)

The subject of data set [9] is RAW264.7. In words: Inhibition of SAPK/JNK phosphorylation in LPS-induced mouse RAW264.7 cells at 1 to 30 uM incubated for 10 mins prior to LPS-challenge measured after 30 mins by Western blot analysis. Type of data set: cell-based. A digest of the protocol:
(§3)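 RAW264.7 cells (5.0 × 10^6/well) adhered for 6 h. Compound was added for 10 min, then LPS (final 10 µg/mL) for 30 min. BCA-normalized lysates, 25 µg/lane, were run on 10% SDS–PAGE and transferred to PVDF. Phospho-proteins (p-JNK, p-p38, p-STAT1 Ser727) were blocked in Blocking One-P, others (NF-κB p65) in Blocking One. Primary antibodies 1:1000 for 1 h at rt; detection by ECL.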

Data set [10] addresses MAP kinase p38 (Mus musculus) (UniProt P47811+O08911+Q9WUI1+Q9Z1B7). In words: Inhibition of p38 phosphorylation in LPS-induced mouse RAW264.7 cells at 1 to 30 uM incubated for 10 mins prior to LPS-challenge measured after 30 mins by Western blot analysis. Type of data set: cell-based. A digest of the protocol:
as §3

For data set [11], the target named is T1, Signal transducer and activator of transcription 1 (Mus musculus) (UniProt P42225).
T1 sequence (whole entry): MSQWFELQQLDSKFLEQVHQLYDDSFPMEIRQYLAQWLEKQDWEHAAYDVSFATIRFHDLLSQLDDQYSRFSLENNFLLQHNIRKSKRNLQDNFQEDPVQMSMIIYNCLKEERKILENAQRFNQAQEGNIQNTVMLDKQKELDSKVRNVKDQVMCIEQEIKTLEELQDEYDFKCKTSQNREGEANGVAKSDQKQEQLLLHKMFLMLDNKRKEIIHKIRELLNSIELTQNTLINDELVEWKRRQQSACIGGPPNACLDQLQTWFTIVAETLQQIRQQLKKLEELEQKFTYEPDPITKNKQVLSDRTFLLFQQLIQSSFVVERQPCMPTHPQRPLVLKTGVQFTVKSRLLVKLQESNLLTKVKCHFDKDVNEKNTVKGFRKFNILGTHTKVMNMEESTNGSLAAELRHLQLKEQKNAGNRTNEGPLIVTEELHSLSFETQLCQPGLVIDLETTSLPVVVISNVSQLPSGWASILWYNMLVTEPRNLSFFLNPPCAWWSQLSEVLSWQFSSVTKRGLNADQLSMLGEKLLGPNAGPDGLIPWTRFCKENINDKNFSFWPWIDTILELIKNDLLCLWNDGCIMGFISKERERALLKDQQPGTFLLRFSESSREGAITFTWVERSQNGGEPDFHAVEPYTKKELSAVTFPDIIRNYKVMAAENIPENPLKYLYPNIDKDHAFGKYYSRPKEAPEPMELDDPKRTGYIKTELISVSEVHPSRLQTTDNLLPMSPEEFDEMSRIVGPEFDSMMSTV
In words: Inhibition of STAT1 phosphorylation in LPS-induced mouse RAW264.7 cells incubated for 10 mins prior to LPS-challenge measured after 30 mins by Western blot analysis. Type of data set: cell-based. A digest of the protocol: as §3

Data set [12] deals with RAW264.7. Put plainly: Antiinflammatory activity in mouse RAW264.7 cells assessed as inhibition of LPS-induced NO production at 3 uM incubated for 10 mins prior to LPS-challenge measured after 18 hrs by Griess method relative to control.
In data set [13] the test system is RAW264.7. Put plainly: Antiinflammatory activity in mouse RAW264.7 cells assessed as inhibition of LPS-induced NO production at 100 uM relative to control. Type of data set: functional. The essentials:
as §1

Data set [14] has as its system RAW264.7. In words: Antiinflammatory activity in mouse RAW264.7 cells assessed as inhibition of LPS-induced NO production at 10 uM relative to control. Type of data set: functional. The essentials:
as §1

The test system of data set [15] is RAW264.7. Put plainly: Antiinflammatory activity in mouse RAW264.7 cells assessed as inhibition of LPS-induced NO production at 30 uM relative to control. It counts as functional. A digest of the protocol: as §1
Data set [16] relates to RAW264.7. Put plainly: Antiinflammatory activity in mouse RAW264.7 cells assessed as inhibition of LPS-induced NO production relative to control. It counts as functional, cell-based. A digest of the protocol:
as §1

Activity calls are given as the source filed them. The calls are words filed in the database; no cut-off is given here.

The term inhibition denotes the drop in the measured response relative to a control, in per cent. The IC50 is the point on the concentration scale where inhibition reaches its midpoint.

Turning to `CC(C)=CCc1c(O)c(C(=O)C(C)C)c(O)c2c(-c3ccccc3)cc(=O)oc12` [MESUOL], the inhibition at 1 µM with RAW264.7 [1] was found to be 33.7%. For the same compound, the inhibition at 10 µM in the data set with RAW264.7 [2] was found to be 89.4%. In the data set with RAW264.7 [3], the inhibition at 30 µM was 103%. Moreover, the viability at 18 h, 3 µM in [4] was 57.2%. Besides, the viability at 18 h, 10 µM in [5] is 27.2%. In addition, the viability at 18 h, 30 µM in data set [6] was found to be 10.1%. Moreover, in the data set with RAW264.7 [7], the IC50 came to 1300 nM. Also, the inhibition entry in the data set with RAW264.7 [8] was “Active”. In addition, the inhibition entry (in the data set with RAW264.7 [9]; in data set [10]) was “inactive” each time. In addition, the inhibition result in data set [11] is “Dose-dependent effect”. The inhibition at 3 µM with RAW264.7 [12] turned out to be 83.4%.
Consider `COc1cccc(-c2cc(=O)c3ccccc3o2)c1N`, for which the inhibition at 100 µM in the data set with RAW264.7 [13] was -2.4%.
Turning to `Nc1n[nH]c2nnc(-c3c(-c4ccccc4)nn4ccccc34)cc12`, the inhibition at 10 µM with RAW264.7 [14] is 7.2%.
Turning to `CCCC(=O)c1c(O)c(C/C=C(\C)CCC=C(C)C)c(O)c2c([C@H](CC)OC(C)=O)cc(=O)oc12` [MAMMEASIN A], in the data set on RAW264.7 [1], the inhibition at 1 µM turned out to be 27.5%. Further, in the data set on RAW264.7 [2], the inhibition at 10 µM is 88.1%. Also, the inhibition at 30 µM in the data set on RAW264.7 [3] was 92%. Besides, the viability at 18 h, 3 µM in [4] was determined as 56.4%. The viability at 18 h, 10 µM in [5] amounted to 24.1%. Besides, the viability at 18 h, 30 µM in data set [6] is 10.2%. Moreover, the IC50 with RAW264.7 [7] is 1800 nM. Also, in the data set on RAW264.7 [8], the inhibition entry was “Active”. The inhibition result (in the data set with RAW264.7 [9]; in [10]) was “inactive” throughout. Also, the inhibition entry in data set [11] was “Dose-dependent effect”. In addition, the inhibition at 3 µM with RAW264.7 [12] was found to be 72.9%.
Turning to `Oc1c2ccccc2c2c3c(cccc13)N=N2` [SP-600125], the inhibition at 30 µM with RAW264.7 [15] was determined as 74.6%. In addition, the IC50 in the data set on RAW264.7 [16] was determined as 17000 nM.

For the origin of these results see ChEMBL document CHEMBL2062365, “Suppressive effects of coumarins from Mammea siamensis on inducible nitric oxide synthase expression in RAW264.7 cells” (Bioorg Med Chem, 2012).
